Kir21 block = blocks the mouse Kir2.1 inward-rectifier potassium channel | HEK293-Kir2.1, FluxOR thallium flux fluorescence; active compounds read low | B-score at 10 µM | 310,000 compounds, 0.85% hits | AID 1672;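 active = fluorescence ratio B-score at or below minus 3 SD of library scores, with starting-brightness B-score within 2 SD, cut at about -4.2 in these data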;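 note: channel flux triggered by added potassium and thallium sulfate stimulus; B-score of peak minus minimum fluorescence over baseline after thallium stimulus; more negative B-score means stronger Kir2.1 block with less thallium influx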
KCNQ1 act = human KCNQ1 channel potentiation or activation. P51787. CHO-K1 KCNQ1, thallium flux FluxOR fluorescence; active compounds read high. B-score at 10 µM. 310,000 compounds, 0.35% hits;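 active = fluorescence ratio B-score, a plate-corrected score, at least three library SD, with initial intensity B-score within 5 SD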
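Schedule – 37 °C overnight plating, 90-min dark dye load, 20-min compound pretreatment · System – stable KCNQ1 CHO-K1 line · Probe or stimulus – thallium- and potassium-containing depolarizing buffer · Measured by – kinetic FluxOR fluorescence, 10 s baseline plus 110 s post-stimulus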
KCNQ1 block = inhibitors of human KCNQ1 potassium channel; P51787; AID 2642; 310,000 compounds, 1.3% hits; CHO-K1 KCNQ1, FluxOR thallium flux fluorescence; active compounds read high; B-score at 10 µM;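 active = compounds whose thallium flux B-score, printed positive for inhibition, exceeds three library SD while starting fluorescence stays within three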;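 note: channel opened by potassium depolarization with thallium stimulus after 20 min compound exposure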
KCNK9 inh = human KCNK9 channel inhibition | Q9NPC2 | HEK293 KCNK9, FluxOR thallium flux fluorescence; active compounds read low | B-score at 10 µM | 310,000 compounds, 1.2% hits;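 active = ratio B-score over 3 SD below the library mean, with starting fluorescence within 5 SD of its mean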;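 note: negative B-score means less thallium flux so channel inhibition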
KCNK3 block = human KCNK3 channel inhibition, primary screen. O14649. CHO-KCNK3 thallium flux, FluxOR fluorescence; active compounds read low. B-score at 10 µM. 340,000 compounds, 0.84% hits. AID 602410;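 active = B-score under library mean minus 4 SD, starting fluorescence ratio at most library mean plus 5 SD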;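 note: more negative B-score means stronger inhibition of thallium flux through KCNK3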
Target sequence (O14649 whole entry, looked up): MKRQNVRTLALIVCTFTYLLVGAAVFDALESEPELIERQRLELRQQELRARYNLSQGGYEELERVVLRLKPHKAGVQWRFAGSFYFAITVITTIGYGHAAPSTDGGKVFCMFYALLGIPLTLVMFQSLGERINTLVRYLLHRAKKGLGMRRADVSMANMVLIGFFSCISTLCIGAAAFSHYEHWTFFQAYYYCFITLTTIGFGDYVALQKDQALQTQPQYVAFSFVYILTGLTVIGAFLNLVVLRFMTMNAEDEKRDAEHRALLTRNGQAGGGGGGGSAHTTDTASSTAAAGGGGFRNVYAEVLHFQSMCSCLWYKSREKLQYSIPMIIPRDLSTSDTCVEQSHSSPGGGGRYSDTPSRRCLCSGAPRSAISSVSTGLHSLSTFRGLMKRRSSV
hERG rescue = compounds protecting human hERG from proarrhythmic drug block. CHO-hERG, FluxOR thallium flux, dofetilide IC70 present. 310,000 compounds, 0.51% hits. activation (rescue from dofetilide block), less the hit threshold, % at 10 µM. Q12809;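 active = activation above the mean of controls blocked by dofetilide plus 5 SD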;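 note: thallium influx through hERG after potassium depolarization seen as dye fluorescence rise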
KCNK9 inh conf = human KCNK9 inhibitor confirmation; shares compounds with KCNK9 inh; HEK293 KCNK9 cells, FluxOR thallium flux fluorescence; inhibition, % at 10 µM; 4,900 compounds, 43% hits; AID 492992;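 active = thallium signal inhibited by more than 5 SD of the compound-free buffer control wells, on both duplicate plates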;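 note: 0% = assay buffer control wells without compound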
Kir21 sel = selectivity of KCNK9 modulators against mouse Kir2.1; inhibition, % at 10 µM; 4,900 compounds, 4% hits; shares compounds with KCNK9 inh; Kir2.1 cells, FluxOR thallium flux fluorescence;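 active = thallium signal drop more than 5 SD beyond the mean of the no-compound control wells, seen in both duplicate plates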;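 note: signal is fluorescence rise after thallium addition divided by baseline fluorescence; plate controls were assay buffer only for no effect and full block by chlorpromazine control for full effect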
KCNK9 uninduced = second counter-screen for KCNK9 modulators: effect in non-induced cells; inhibition, % at 10 µM; AID 492997; shares compounds with KCNK9 inh; 4,900 compounds, 40% hits; non-induced KCNK9-HEK293, FluxOR thallium flux;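 active = thallium signal drop beyond 5 SD of the untreated control mean, on both duplicate plates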;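 note: plate controls were buffer only IC0 wells for no effect and SID17386958 at its maximal inhibitory level for full effect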
Numbers without * were called inactive; i = inactive; . = no result given. This is a sample that favours compounds with a hit; in the whole collection about 3.7% have one here.

SMILES	Kir21 block	KCNQ1 act	KCNQ1 block	KCNK9 inh	KCNK3 block	hERG rescue	KCNK9 inh conf	Kir21 sel	KCNK9 uninduced
COC(=O)c1cc(C(=O)OCC(=O)N2CCCCC2)cc([N+](=O)[O-])c1	.	.	.	.	i	.	.	.	.
CCOC(=O)C1(Cc2ccccc2)CCN(Cc2cccc3nccnc23)CC1	-1.5	i	i	i	i	-0.4	i	i	i
COc1ccc(C(=O)/C=C/NCc2ccc(C)cc2)cc1	1.01	i	i	i	i	-7.1	i	i	i
CCCCC(=O)N(c1ccc(C(=O)O)cc1)c1nc(-c2ccc(Cl)cc2)c(CC)s1	-1.13	i	i	i	i	-9.6	i	i	i
CC(OC(=O)Cn1[nH]c(=O)c2ccccc2c1=O)C(=O)NC1(C#N)CCCCC1 (stereo unspecified)	-0.21	i	i	i	i	-9.9	.	.	.
CC1Cc2ccccc2N1C(=O)c1ccc(N2CCCCC2)c([N+](=O)[O-])c1 (stereo unspecified)	-0.16	i	i	-11.2*	i	-12.6	49.0%*	i	25.0%*
OCCN1CCN(CCOc2cccc(Cl)c2)CC1	-0.43	i	i	i	i	-3.4	i	i	i
Fc1cccc(Cl)c1Cc1noc(/C=C/c2ccccc2)n1	0.08	i	i	i	i	0.7	i	i	i
CCOCc1c(C(=O)NC2=Nc3ccccc3NC(CC)=C2C(=O)OCC)oc2ccccc12	-2.5	i	i	-16.4*	i	-4.7	47.0%*	i	i
COc1ccc(NC(C#N)c2ccccc2OCc2ccccc2)cc1 (stereo unspecified)	0.28	i	i	-8.33*	i	-7.0	i	i	24.0%*
Cc1cc(C)nc(NC(=O)c2cc(-c3ccc4c(c3)OCO4)nc3ccccc23)c1	2.06	i	i	i	i	-24.5	i	i	i
COc1ccccc1CNC(=O)CN(C)S(=O)(=O)c1ccc2c(c1)c(=O)n(C)c(=O)n2C	0.66	i	i	i	i	-5.9	.	.	.
COc1ccc(-c2csc(Nc3ccccc3)[n+]2Cc2ccccc2)cc1	0.56	i	i	-9.39*	i	-15.5	45.5%*	i	27.0%*
CC(NC(=O)CCCCCN1C(=O)c2ccccc2C1=O)c1ccc2c(c1)CCCC2 (stereo unspecified)	-0.88	i	i	i	i	-3.5	i	i	i
Cc1ccc(C)c(OCCn2c(=O)c3c(ncn3C3CCCC3)n(Cc3ccccc3)c2=O)c1	-0.7	i	i	i	i	-13.0	i	i	i
O=C1CC(N2CCC(c3nc4ccccc4o3)CC2)C(=O)N1c1cc(Cl)cc(Cl)c1 (stereo unspecified)	1.02	i	8*	-8.6*	i	-5.8	43.0%*	i	i
Clc1cccc(NCc2nnc(SCc3ccc(Cl)cc3Cl)o2)c1	-0.08	i	i	i	i	-6.4	i	i	31.5%*
Cc1cccc(C(=O)Nc2cccc3cccnc23)c1	1.21	i	i	i	i	-2.6	.	.	.
C#CCCOC(=O)N1C2=NC(C(=O)OC)=C(C(=O)OC)[C@@H]3N(Cc4ccccc4)c4ccccc4[C@]23C[C@H]1C(=O)OC	0.34	i	i	-9.5*	i	-6.0	51.0%*	i	33.5%*
Cc1occc1C(=O)Nc1cccc(C(F)(F)F)c1	0.03	i	i	-9.32*	i	-13.9	48.0%*	i	24.5%*
Cc1cnc(C(=O)OCC(=O)N2CCC(C)CC2)cn1	.	.	.	.	i	.	.	.	.
O=C(CSc1ccc(Br)cc1)Nc1cccc(S(=O)(=O)N2CCOCC2)c1	.	.	.	.	i	.	.	.	.
CN(C(=O)COc1ccc(Cl)cc1Cl)c1nnc(C23CC4CC(CC(C4)C2)C3)s1	0.43	i	i	i	i	-7.3	i	i	i
Cc1ccccc1C(=O)NC(=S)NCCC1=CCCCC1	-0.04	i	i	i	i	-7.8	i	i	i
Cc1[nH]c2ccc(F)cc2c1CCN(Cc1ccncc1)C(=S)Nc1cccc(F)c1	-0.46	i	7*	-8.13*	i	-11.2	36.0%*	i	27.0%*
SMILES	Kir21 block	KCNQ1 act	KCNQ1 block	KCNK9 inh	KCNK3 block	hERG rescue	KCNK9 inh conf	Kir21 sel	KCNK9 uninduced
COc1ccc2c(c1)CCC/C2=N/OC(=O)c1ccccc1OC	0.37	i	i	-12.4*	i	-9.8	62.5%*	i	i
O=[N+]([O-])c1ccccc1/C=C/CN1CCN(Cc2ccc3c(c2)OCO3)CC1	1.59	i	i	i	i	-7.5	i	i	i
Cc1ccccc1OCc1nc2ccccc2c(=O)n1/N=C/c1cn[nH]c1-c1ccccc1	0.03	i	i	i	i	-12.9	.	.	.
O=C(NCC1CC1)c1onc(CSc2ccc(F)cc2)c1C(=O)NCC1CC1	-1.32	i	i	i	i	-3.2	.	.	.
Cc1ccc(Nc2nc(N)nc(CCl)n2)c(C)c1	1.46	i	i	i	i	-3.5	.	.	.
COC(=O)c1cc(C#N)c(N2CC(C)OC(C)C2)nc1C (stereo unspecified)	-0.24	i	i	i	i	-7.8	.	.	.
COc1ccc(-c2ccc(SCC(=O)c3ccccc3)nn2)cc1OC	1.77	i	i	-10.8*	i	-17.4	60.0%*	i	i
O=C(Cc1coc2ccc3ccccc3c12)NC1CCCc2ccccc21 (stereo unspecified)	-0.34	i	i	-11*	i	-8.7	66.0%*	i	36.5%*
Cc1ccc(C(=O)OCC(=O)N2CCC(C)CC2)cc1S(=O)(=O)N1CCCCC1	-2.77	i	i	i	i	-9.2	i	i	i
Cc1ccc(C(=O)N2C(=S)C(c3ccc(F)cc3)=NC23CCN(C)CC3)cc1	0.03	i	i	i	i	-16.7	i	i	i
N#Cc1nc(COc2ccccc2)oc1N1CCCCCC1	0.06	i	i	i	i	-14.9	.	.	.
CN(C(=O)c1ccco1)c1nnc(C23CC4CC(CC(C4)C2)C3)s1	1.14	i	i	i	i	-11.8	.	.	.
O=c1c2ccccc2nc(/C=C/c2cccnc2)n1CCc1ccccc1	-0.72	i	i	-9.34*	i	-13.0	i	i	27.0%*
Oc1ccc(N=Nc2ccc3c(c2)OCCO3)c2ncccc12	1.14	15*	i	i	i	29.5*	i	i	i
